Legend:
[1] = biological target: T1, Sodium-dependent dopamine transporter (Rattus norvegicus, UniProt P23977); assay: Binding affinity at the Dopamine transporter in rat striata by inhibition of 0.5 nM [3H]WIN-35428 binding
[2] = biological target: T2, Norepinephrine transporter (Rattus norvegicus, UniProt Q9WTR4); assay: Binding affinity at the Norepinephrine transporter in rat frontal cortex by inhibition of 0.5 nM [3H]nisoxetine binding; type: tissue-based
[3] = biological target: T3, Monoamine transporters; serotonin & dopamine (Rattus norvegicus) (UniProt P31652+P23977); assay: Ratio of IC50 value against 5-HT to that of DA transporters; type: protein assay
T3 sequence (P23977 whole entry, looked up): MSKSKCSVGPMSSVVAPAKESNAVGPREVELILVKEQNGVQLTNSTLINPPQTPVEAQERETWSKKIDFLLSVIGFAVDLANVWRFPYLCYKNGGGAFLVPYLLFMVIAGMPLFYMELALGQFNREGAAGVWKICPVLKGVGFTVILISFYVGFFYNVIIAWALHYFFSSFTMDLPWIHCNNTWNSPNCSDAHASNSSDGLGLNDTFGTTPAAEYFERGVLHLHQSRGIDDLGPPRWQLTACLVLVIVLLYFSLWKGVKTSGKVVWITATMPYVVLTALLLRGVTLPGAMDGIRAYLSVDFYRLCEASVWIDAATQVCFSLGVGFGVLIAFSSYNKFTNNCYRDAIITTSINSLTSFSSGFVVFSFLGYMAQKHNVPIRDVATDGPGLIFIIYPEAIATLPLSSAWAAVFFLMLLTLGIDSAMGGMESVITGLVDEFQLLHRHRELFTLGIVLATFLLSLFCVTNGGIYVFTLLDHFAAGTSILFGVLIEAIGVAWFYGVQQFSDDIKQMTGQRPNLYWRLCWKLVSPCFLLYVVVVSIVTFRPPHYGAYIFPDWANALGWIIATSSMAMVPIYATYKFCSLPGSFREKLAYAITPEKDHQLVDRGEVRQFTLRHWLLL
T3 sequence (P31652 whole entry, looked up): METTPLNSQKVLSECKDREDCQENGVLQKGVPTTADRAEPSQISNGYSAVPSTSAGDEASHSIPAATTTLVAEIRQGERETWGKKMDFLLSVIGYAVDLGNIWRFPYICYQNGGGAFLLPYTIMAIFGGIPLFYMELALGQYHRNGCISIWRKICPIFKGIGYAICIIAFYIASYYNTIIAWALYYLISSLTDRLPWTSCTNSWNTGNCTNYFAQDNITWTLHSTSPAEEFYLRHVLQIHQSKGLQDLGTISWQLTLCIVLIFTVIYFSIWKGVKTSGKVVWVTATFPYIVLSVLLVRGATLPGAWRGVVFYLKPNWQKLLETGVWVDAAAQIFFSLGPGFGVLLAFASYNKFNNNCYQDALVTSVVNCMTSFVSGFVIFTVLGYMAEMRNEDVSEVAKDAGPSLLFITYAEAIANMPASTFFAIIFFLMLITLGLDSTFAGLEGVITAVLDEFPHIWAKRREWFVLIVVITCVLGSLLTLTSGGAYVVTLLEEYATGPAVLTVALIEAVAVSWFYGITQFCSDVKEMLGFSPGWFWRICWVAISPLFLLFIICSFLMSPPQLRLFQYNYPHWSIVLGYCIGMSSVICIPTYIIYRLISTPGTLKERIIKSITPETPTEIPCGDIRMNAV

[4] = biological target: Monoamine transporters; Norepininephrine & dopamine (Rattus norvegicus) (UniProt P23977+Q9WTR4); assay: Ratio of IC50 value against NE to that of DA transporters; type: protein assay
Summary of the method: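 Competition binding against 0.5 nM [3H]WIN 35,428 (DA transporter) or 0.5 nM [3H]nisoxetine (NE transporter). The IC50 is the mean ± standard error of three or four experiments, each run in triplicate. Selectivity ratios are NE/DA or 5-HT/DA quotients of the IC50 values.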

[5] = biological target: T4, Sodium-dependent serotonin transporter (Rattus norvegicus, UniProt P31652); assay: Binding affinity at the Serotonin transporter in rat midbrain by inhibition of 0.5 nM [3H]-paroxetine binding; type: tissue-based
T4 sequence (P31652 whole entry): as the sequence (P31652 whole entry, looked up) above

[6] = biological target: T1, Sodium-dependent dopamine transporter; assay: Inhibition of [3H]DA uptake by rat striatal dopamine transporter
Summary of the method: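 Rat striatal crude synaptosomes were prepared from male Sprague–Dawley rats by 0.32 M sucrose homogenisation and centrifugation at 800g then 2000g. Each tube held 1.5 mg tissue, 0.5 nM [3H]dopamine and 10 μM pargyline in Krebs phosphate buffer, pH 7.4, with dextrose and ascorbate. Incubation was 3 min at 30 °C, followed by filtration and scintillation counting. Nonspecific uptake was defined with 1 μM mazindol. Three or four experiments were run in triplicate, and Ki was derived by Cheng–Prusoff.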

[7] = biological target: T2, Norepinephrine transporter; assay: Inhibition of [3H]NE uptake by rat frontal cortex Norepinephrine transporter; type: tissue-based
Summary of the method: (§1)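 Rat frontal cortex synaptosomes were used at 10 mg/mL tissue with 5 nM final [3H]norepinephrine and 10 μM pargyline in Krebs phosphate buffer, pH 7.4. Incubation was 3 min at 30 °C, followed by filtration and scintillation counting. Nonspecific uptake was defined with 1 μM desipramine. Three or four experiments were run in triplicate, and Ki was derived by Cheng–Prusoff.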

[8] = biological target: T3, Monoamine transporters; serotonin & dopamine (Rattus norvegicus); assay: Ratio of IC50 value against Serotonin transporter to that of dopamine transporter; type: protein assay
[9] = biological target: T4, Sodium-dependent serotonin transporter; assay: Inhibition of [3H]- 5-HT uptake in Serotonin transporter using serotonin uptake assay in rat midbrain tissue; type: tissue-based
Summary of the method: as §1, with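 “Rat midbrain” for “Rat frontal cortex”, “at 1” for “at 10”, “final [3H]serotonin” for “final [3H]norepinephrine”, “μM citalopram.” for “μM desipramine.”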

[10] = biological target: T4, Sodium-dependent serotonin transporter; assay: Ratio of Ki value towards Serotonin transporter to that of dopamine transporter
Summary of the method: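 Rat [3H]uptake into crude synaptosomes in modified Krebs phosphate buffer, pH 7.4, with dextrose, ascorbic acid and 10 μM pargyline, 3 min at 30 °C, filtered and scintillation counted. DA: male Sprague–Dawley striatum, 0.5 nM [3H]dopamine, 1 μM mazindol nonspecific. 5-HT: midbrain, 5 nM [3H]serotonin, 1 μM citalopram nonspecific. Ki by Cheng–Prusoff; 5-HT Ki/DA Ki; 3–4 experiments in triplicate.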

T1 sequence (P23977 whole entry): as the sequence (P23977 whole entry, looked up) above
T2 sequence (Q9WTR4 whole entry): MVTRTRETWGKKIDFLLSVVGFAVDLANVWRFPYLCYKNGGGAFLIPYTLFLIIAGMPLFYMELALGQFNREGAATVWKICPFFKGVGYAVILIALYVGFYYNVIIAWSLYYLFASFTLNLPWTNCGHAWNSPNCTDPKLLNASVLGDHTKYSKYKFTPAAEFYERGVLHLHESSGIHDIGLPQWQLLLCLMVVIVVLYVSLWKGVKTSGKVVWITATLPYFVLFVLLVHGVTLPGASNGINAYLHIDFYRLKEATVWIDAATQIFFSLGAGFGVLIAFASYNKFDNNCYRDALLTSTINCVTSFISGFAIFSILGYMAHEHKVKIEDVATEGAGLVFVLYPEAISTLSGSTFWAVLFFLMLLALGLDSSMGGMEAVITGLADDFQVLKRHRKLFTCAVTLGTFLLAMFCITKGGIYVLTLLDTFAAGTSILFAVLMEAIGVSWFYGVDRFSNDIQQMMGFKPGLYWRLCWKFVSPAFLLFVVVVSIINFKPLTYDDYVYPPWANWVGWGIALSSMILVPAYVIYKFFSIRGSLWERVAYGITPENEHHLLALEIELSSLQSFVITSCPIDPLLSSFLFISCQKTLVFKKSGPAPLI

CNC(=O)C1C(OC(=O)c2ccccc2)CC2CCC1N2C (configuration not stated)
IC50 [1]: 2420 nM
IC50 [2]: 4210 nM
Ratio [3]: 18
Ratio [4]: 1.7
IC50 [5]: 44800 nM

Cc1ccc(C2CC3CCC(C2C(=O)OC(C)C)N3C)cc1 (configuration not stated)
IC50 [1]: 6.45 nM
IC50 [2]: 1930 nM
Ratio [3]: 944
Ki [6]: 15.3 nM
Ki [7]: 73.4 nM
Ratio [8]: 59.9
Ratio [4]: 299

CN1C2CCC1C(C(=O)NCO)C(c1ccc(Cl)cc1)C2 (configuration not stated)
IC50 [1]: 2.05 nM
IC50 [2]: 144 nM
Ratio [3]: 48
Ratio [4]: 47

COC(=O)[C@H]1[C@@H](c2ccc(F)cc2)C[C@H]2CC[C@H]1N2C
Ki [7]: 38.6 nM
Ki [9]: 101 nM
IC50 [5]: 692 nM

CN1C2CCC1C(C(N)=O)C(OC(=O)c1ccccc1)C2 (configuration not stated)
IC50 [1]: 753 nM
IC50 [2]: 3980 nM
Ratio [3]: 18
Ratio [4]: 5.3
IC50 [5]: 13700 nM

CN1C2CCC1C(C(N)=O)C(c1ccc(Cl)cc1)C2 (configuration not stated)
IC50 [1]: 11.5 nM
IC50 [2]: 4270 nM
Ratio [3]: 141
Ratio [4]: 371
IC50 [5]: 1620 nM

COC(=O)C1C(c2ccc(I)cc2)CC2CCC1N2C (configuration not stated)
IC50 [1]: 1.26 nM
IC50 [2]: 36 nM
Ki [6]: 1.96 nM
Ki [7]: 7.51 nM
Ki [9]: 1.74 nM
Ratio [8]: 3.3
Ratio [4]: 29

CN1C2CCC1C(C(=O)OC1CC1)C(c1ccc(I)cc1)C2 (configuration not stated)
IC50 [1]: 0.61 nM
IC50 [2]: 102 nM
Ratio [3]: 25
Ratio [4]: 167

Cc1ccc(C2CC3CCC(C2C(N)=O)N3C)cc1 (configuration not stated)
IC50 [1]: 41.8 nM
IC50 [2]: 4400 nM
Ratio [3]: 152
Ratio [4]: 105
IC50 [5]: 6370 nM

CN1C2CCC1C(C(=O)Oc1ccccc1)C(c1ccc(Cl)cc1)C2 (configuration not stated)
Ki [6]: 5.25 nM
Ki [7]: 242 nM
Ki [9]: 391 nM
Ratio [8]: 1180
Ratio [4]: 1490

CN1C2CCC1C(C(=O)OC/C=C/c1ccccc1)C(OC(=O)c1ccccc1)C2 (configuration not stated)
IC50 [1]: 371 nM
IC50 [2]: 68900 nM
Ratio [3]: 1
Ratio [4]: 186
IC50 [5]: 368 nM

CC(C)OC(=O)C1C(c2ccc(Cl)cc2)CC2CCC1N2C (configuration not stated)
IC50 [1]: 1.4 nM
IC50 [2]: 778 nM
Ki [6]: 6.04 nM
Ki [7]: 250 nM
Ki [9]: 129 nM
Ratio [8]: 1000
Ratio [4]: 556

COC(=O)C1C(c2ccc(Cl)cc2)CC2CCC1N2C (configuration not stated)
Ki [6]: 3.68 nM
Ki [9]: 5 nM

CN1C2CCC1C(C(=O)Oc1ccccc1)C(c1ccc(I)cc1)C2 (configuration not stated)
IC50 [1]: 1.5 nM
IC50 [2]: 3790 nM
Ki [6]: 6.85 nM
Ki [7]: 32.7 nM
Ki [9]: 51.6 nM
Ratio [8]: 123
Ratio [4]: 2580
IC50 [5]: 184 nM

CC(C)OC(=O)C1C(c2ccc(I)cc2)CC2CCC1N2C (configuration not stated)
IC50 [1]: 0.43 nM
IC50 [2]: 285 nM
Ratio [3]: 155
Ki [6]: 2.79 nM
Ki [7]: 41.2 nM
Ki [10]: 12.5 nM
Ratio [4]: 662
IC50 [5]: 66.8 nM

Cc1ccc(C2CC3CCC(C2C(=O)Oc2ccccc2)N3C)cc1 (configuration not stated)
IC50 [1]: 3.26 nM
IC50 [2]: 5830 nM
Ki [6]: 9.13 nM
Ki [7]: 278 nM
Ki [9]: 1540 nM
Ratio [8]: 7410
Ratio [4]: 1790

Reference: ChEMBL document CHEMBL1128444 (J Med Chem, 1995)
